How the values were obtained:
[1] = biological target: Activated CDC42 kinase 1 (Homo sapiens) (UniProt Q07912); assay: Inhibition of recombinant GST-tagged human TNK2 catalytic/cytoplasmic domain (110 to 476 residues) expressed in baculovirus expression system at 1 uM by FRET assay relative to control
Procedure, shortened: (§1)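 Single-point screen at 1 μM compound in a 220-kinase panel run by Life Technologies (SelectScreen). Z′-LYTE format: phosphorylation of a labeled peptide substrate read by FRET. Values are reported as percent inhibition.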

[2] = biological target: Mitogen-activated protein kinase 10 (Homo sapiens, UniProt P53779); assay: Inhibition of recombinant full length GST-tagged human JNK3 expressed in baculovirus expression system at 1 uM by FRET assay relative to control
Procedure, shortened: (§2)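 Single-concentration screen at 1 μM in Life Technologies SelectScreen, across a 220-kinase panel. Z′-LYTE format measures phosphorylation of a labeled peptide by FRET. Results are reported as percent inhibition.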

[3] = biological target: CDK7/Cyclin H/MNAT1 (Homo sapiens) (UniProt P51946+P50613+P51948); assay: Inhibition of recombinant full length His-tagged human CDK7/cyclin H/MNAT1 expressed in baculovirus expression system at 1 uM by FRET assay relative to control
[4] = biological target: Fibroblast growth factor receptor 3 (Homo sapiens) (UniProt P22607); assay: Inhibition of recombinant His-tagged FGFR3 human cytoplasmic domain expressed in baculovirus expression system at 1 uM by FRET assay relative to control; procedure, shortened: as §1
[5] = biological target: NUAK family SNF1-like kinase 1 (Homo sapiens) (UniProt O60285); assay: Inhibition of recombinant full length His-tagged human ARK5 expressed in baculovirus expression system at 1 uM by FRET assay relative to control
[6] = biological target: Calcium/calmodulin-dependent protein kinase type II subunit alpha (Homo sapiens) (UniProt Q9UQM7); assay: Inhibition of CamK2alpha (unknown origin) at 1 uM by FRET assay relative to control
[7] = biological target: Ribosomal protein S6 kinase alpha-3 (Homo sapiens) (UniProt P51812); assay: Inhibition of recombinant full length His-tagged human RSK2 expressed in baculovirus expression system at 1 uM by FRET assay relative to control
[8] = biological target: Aurora kinase A (Homo sapiens) (UniProt O14965); assay: Inhibition of recombinant full length His-tagged human Aurora A expressed in baculovirus expression system at 1 uM by FRET assay relative to control
[9] = biological target: Calcium/calmodulin-dependent protein kinase kinase 2 (Homo sapiens) (UniProt Q96RR4); assay: Inhibition of recombinant full length GST-tagged human CAMKK2 expressed in baculovirus expression system at 1 uM by FRET assay relative to control; procedure, shortened: as §2
[10] = biological target: BDNF/NT-3 growth factors receptor (Homo sapiens) (UniProt Q16620); assay: Inhibition of recombinant His-tagged human TrkB cytoplasmic domain expressed in baculovirus expression system at 1 uM by FRET assay relative to control; procedure, shortened: as §2
[11] = species on record: Homo sapiens; assay: Binding affinity to GABA-gated chloride channel (unknown origin) receptor at 10 uM relative to control
Procedure, shortened: (§3)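 Broad radioligand-binding and enzyme screening panel covering 42 targets (biogenic amine and neuropeptide receptors, ion channels, neurotransmitter transporters, acetylcholinesterase). Single test concentration of 10 μM. Results expressed as binding relative to control, with a hit defined as >50% of control.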

[12] = biological target: Mitogen-activated protein kinase kinase kinase 20 (Homo sapiens) (UniProt Q9NYL2); assay: Inhibition of recombinant N-terminal full length GST-tagged human ZAK expressed in baculovirus expression system at 1 uM by FRET assay relative to control; procedure, shortened: as §2
[13] = biological target: Eukaryotic elongation factor 2 kinase (Homo sapiens) (UniProt O00418); assay: Inhibition of recombinant full length GST-tagged human eEF2K expressed in Escherichia coli at 1 uM by FRET assay relative to control
[14] = biological target: Mitogen-activated protein kinase kinase kinase 13 (Homo sapiens, UniProt O43283); assay: Binding affinity to full length wild type human LZK (M1 to W966 residues) expressed in mammalian cells by KINOMEscan assay; assay type: cell-based
[15] = biological target: Tyrosine-protein kinase ABL1 (Homo sapiens) (UniProt P00519); assay: Inhibition of recombinant GST/His-tagged human Abl (118 to 535 residues) at 1 uM by FRET assay relative to control; procedure, shortened: as §1
[16] = biological target: Beta-adrenergic receptor kinase 1 (Homo sapiens) (UniProt P25098); assay: Inhibition of recombinant full length His-tagged human GRK2 expressed in baculovirus expression system at 1 uM by FRET relative to control
[17] = biological target: MAP kinase-interacting serine/threonine-protein kinase 2 (Homo sapiens) (UniProt Q9HBH9); assay: Inhibition of recombinant human N-terminal full length GST-tagged MKNK2 expressed in baculovirus at 1 uM by FRET assay relative to control
[18] = biological target: Dual specificity tyrosine-phosphorylation-regulated kinase 3 (Homo sapiens) (UniProt O43781); assay: Inhibition of full length recombinant GST-tagged human DYRK3 expressed in baculovirus expression system at 1 uM by FRET assay relative to control
[19] = biological target: Maternal embryonic leucine zipper kinase (Homo sapiens) (UniProt Q14680); assay: Inhibition of recombinant GST-tagged human MELK expressed in baculovirus expression system at 1 uM by FRET assay relative to control; procedure, shortened: as §1
[20] = biological target: Fibroblast growth factor receptor 4 (Homo sapiens) (UniProt P22455); assay: Inhibition of recombinant His-tagged human FGFR4 cytoplasmic domain expressed in baculovirus expression system at 1 uM by FRET assay relative to control; procedure, shortened: as §1
[21] = biological target: Dual specificity protein kinase TTK (Homo sapiens) (UniProt P33981); assay: Inhibition of recombinant full length GST-tagged human TTK expressed in baculovirus expression system at 1 uM by FRET assay relative to control
[22] = biological target: Tyrosine-protein kinase Lyn (Homo sapiens) (UniProt P07948); assay: Inhibition of recombinant full length His-tagged human LYN expressed in baculovirus expression system at 1 uM by FRET assay relative to control
[23] = biological target: Protein kinase C eta type (Homo sapiens) (UniProt P24723); assay: Inhibition of PKCeta (unknown origin) at 1 uM by FRET assay relative to control
[24] = biological target: Mitogen-activated protein kinase kinase kinase kinase 4 (Homo sapiens) (UniProt O95819); assay: Inhibition of recombinant GST-tagged human MAP4K4 (1 to 328 residues) expressed in baculovirus expression system at 1 uM by FRET assay relative to control; procedure, shortened: as §1
[25] = biological target: D(2) dopamine receptor (Homo sapiens) (UniProt P14416); assay: Binding affinity to recombinant human D2 short dopamine receptor at 10 uM relative to control; procedure, shortened: as §3
[26] = biological target: Ephrin type-B receptor 1 (Homo sapiens) (UniProt P54762); assay: Inhibition of recombinant GST-tagged human EphB1 cytoplasmic domain expressed in baculovirus expression system at 1 uM by FRET assay relative to control; procedure, shortened: as §1
[27] = biological target: Myosin light chain kinase, smooth muscle (Homo sapiens) (UniProt Q15746); assay: Inhibition of recombinant human full length N-terminal GST-tagged smMLCK catalytic domain expressed in baculovirus expression system at 1 uM by FRET assay relative to control
[28] = biological target: Aurora kinase B (Homo sapiens) (UniProt Q96GD4); assay: Inhibition of recombinant full length His-tagged human Aurora B expressed in baculovirus expression system at 1 uM by FRET assay relative to control

Aurora kinase A (Homo sapiens), sequence (O14965 whole entry): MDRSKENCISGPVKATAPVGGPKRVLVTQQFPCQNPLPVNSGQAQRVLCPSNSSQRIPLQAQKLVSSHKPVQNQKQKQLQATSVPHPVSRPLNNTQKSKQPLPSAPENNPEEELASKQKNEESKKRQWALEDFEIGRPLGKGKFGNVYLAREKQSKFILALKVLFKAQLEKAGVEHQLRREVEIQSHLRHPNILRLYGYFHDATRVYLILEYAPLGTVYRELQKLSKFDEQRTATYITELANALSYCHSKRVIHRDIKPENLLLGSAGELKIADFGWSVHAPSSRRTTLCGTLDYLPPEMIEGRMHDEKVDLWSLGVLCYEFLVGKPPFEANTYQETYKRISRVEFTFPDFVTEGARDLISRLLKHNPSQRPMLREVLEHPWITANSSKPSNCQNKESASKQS
Calcium/calmodulin-dependent protein kinase type II subunit alpha (Homo sapiens), sequence (Q9UQM7 whole entry): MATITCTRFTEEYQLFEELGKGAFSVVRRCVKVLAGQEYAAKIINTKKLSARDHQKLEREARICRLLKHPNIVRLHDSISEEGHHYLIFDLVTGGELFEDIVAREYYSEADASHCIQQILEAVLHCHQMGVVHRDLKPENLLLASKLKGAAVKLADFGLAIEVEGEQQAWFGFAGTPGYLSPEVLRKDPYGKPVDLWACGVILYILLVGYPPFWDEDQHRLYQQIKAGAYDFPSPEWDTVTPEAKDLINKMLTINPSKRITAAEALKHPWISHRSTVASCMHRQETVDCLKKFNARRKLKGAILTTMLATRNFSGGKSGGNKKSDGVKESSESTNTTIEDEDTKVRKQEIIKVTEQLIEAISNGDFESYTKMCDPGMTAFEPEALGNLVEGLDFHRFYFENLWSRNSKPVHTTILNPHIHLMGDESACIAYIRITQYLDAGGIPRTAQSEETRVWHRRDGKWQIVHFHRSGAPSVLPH
Activated CDC42 kinase 1 (Homo sapiens), sequence (Q07912 whole entry, looked up, the tested form may be a part): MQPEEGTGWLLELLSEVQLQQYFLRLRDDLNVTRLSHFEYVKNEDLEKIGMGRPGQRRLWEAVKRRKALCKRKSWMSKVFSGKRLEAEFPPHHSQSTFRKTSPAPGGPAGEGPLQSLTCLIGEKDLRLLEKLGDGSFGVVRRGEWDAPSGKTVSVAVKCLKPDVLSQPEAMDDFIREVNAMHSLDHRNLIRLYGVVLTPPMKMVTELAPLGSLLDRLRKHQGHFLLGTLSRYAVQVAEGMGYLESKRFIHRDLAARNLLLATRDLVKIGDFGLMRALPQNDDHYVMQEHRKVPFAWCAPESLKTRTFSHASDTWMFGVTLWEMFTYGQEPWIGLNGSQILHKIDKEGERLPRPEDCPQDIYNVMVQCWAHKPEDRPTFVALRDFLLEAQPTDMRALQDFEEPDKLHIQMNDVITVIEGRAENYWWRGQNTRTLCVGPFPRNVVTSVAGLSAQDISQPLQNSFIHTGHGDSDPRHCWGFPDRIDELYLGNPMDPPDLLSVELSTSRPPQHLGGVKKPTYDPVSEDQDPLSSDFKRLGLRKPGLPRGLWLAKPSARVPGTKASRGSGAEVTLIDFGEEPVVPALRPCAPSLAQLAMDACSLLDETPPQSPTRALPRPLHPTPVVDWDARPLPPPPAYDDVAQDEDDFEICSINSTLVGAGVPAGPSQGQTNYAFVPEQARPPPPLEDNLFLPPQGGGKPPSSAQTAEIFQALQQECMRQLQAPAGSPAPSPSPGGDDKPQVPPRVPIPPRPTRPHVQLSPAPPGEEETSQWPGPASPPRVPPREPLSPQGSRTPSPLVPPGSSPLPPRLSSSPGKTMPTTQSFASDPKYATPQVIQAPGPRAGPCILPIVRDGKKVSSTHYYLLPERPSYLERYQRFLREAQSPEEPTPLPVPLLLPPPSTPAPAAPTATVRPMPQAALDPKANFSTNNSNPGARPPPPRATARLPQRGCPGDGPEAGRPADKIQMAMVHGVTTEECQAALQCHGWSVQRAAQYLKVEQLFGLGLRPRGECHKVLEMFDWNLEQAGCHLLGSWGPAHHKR
Fibroblast growth factor receptor 3 (Homo sapiens), sequence (P22607 23-806 limits assumed): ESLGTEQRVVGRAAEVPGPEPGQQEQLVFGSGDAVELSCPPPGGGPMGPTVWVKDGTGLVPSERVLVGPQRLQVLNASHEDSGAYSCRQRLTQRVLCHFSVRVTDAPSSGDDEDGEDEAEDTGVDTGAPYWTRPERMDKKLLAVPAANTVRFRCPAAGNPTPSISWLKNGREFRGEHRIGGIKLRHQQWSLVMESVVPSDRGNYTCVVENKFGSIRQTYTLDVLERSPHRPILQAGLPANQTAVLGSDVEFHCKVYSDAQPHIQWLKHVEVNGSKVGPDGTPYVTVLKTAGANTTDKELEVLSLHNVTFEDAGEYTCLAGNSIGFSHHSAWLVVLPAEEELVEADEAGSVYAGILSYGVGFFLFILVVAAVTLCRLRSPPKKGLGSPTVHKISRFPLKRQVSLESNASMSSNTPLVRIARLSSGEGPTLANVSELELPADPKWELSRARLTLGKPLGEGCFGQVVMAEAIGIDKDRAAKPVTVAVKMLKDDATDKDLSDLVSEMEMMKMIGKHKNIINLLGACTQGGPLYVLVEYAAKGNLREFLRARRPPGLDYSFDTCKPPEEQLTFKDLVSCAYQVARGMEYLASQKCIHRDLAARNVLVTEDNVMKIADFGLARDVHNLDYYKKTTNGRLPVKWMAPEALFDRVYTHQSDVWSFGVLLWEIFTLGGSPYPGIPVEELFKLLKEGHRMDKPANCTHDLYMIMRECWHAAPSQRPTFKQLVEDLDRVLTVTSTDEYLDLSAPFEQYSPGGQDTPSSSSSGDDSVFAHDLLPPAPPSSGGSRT
Dual specificity protein kinase TTK (Homo sapiens), sequence (P33981 whole entry): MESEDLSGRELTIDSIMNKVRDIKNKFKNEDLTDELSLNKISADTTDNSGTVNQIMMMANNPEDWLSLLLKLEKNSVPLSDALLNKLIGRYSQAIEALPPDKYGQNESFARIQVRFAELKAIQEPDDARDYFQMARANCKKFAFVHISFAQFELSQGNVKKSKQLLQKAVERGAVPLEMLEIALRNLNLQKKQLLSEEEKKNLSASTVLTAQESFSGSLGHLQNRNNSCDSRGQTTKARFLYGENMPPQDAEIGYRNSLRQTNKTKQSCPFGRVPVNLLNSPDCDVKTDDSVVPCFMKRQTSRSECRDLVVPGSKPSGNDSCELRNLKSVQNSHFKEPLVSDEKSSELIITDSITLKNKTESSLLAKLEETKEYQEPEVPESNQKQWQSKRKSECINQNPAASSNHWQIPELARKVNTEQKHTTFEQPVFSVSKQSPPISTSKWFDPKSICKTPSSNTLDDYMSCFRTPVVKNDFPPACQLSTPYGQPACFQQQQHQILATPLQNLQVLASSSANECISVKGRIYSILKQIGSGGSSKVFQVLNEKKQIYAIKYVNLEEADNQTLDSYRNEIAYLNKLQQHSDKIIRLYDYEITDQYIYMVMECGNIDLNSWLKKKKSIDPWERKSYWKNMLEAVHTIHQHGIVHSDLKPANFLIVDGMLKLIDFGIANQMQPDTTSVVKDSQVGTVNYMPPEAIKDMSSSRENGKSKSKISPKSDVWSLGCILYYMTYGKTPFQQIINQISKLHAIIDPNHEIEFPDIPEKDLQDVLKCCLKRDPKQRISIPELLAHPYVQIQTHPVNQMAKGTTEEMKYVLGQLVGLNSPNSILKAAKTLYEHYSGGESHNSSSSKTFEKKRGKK
BDNF/NT-3 growth factors receptor (Homo sapiens), sequence (Q16620 32-822 limits assumed): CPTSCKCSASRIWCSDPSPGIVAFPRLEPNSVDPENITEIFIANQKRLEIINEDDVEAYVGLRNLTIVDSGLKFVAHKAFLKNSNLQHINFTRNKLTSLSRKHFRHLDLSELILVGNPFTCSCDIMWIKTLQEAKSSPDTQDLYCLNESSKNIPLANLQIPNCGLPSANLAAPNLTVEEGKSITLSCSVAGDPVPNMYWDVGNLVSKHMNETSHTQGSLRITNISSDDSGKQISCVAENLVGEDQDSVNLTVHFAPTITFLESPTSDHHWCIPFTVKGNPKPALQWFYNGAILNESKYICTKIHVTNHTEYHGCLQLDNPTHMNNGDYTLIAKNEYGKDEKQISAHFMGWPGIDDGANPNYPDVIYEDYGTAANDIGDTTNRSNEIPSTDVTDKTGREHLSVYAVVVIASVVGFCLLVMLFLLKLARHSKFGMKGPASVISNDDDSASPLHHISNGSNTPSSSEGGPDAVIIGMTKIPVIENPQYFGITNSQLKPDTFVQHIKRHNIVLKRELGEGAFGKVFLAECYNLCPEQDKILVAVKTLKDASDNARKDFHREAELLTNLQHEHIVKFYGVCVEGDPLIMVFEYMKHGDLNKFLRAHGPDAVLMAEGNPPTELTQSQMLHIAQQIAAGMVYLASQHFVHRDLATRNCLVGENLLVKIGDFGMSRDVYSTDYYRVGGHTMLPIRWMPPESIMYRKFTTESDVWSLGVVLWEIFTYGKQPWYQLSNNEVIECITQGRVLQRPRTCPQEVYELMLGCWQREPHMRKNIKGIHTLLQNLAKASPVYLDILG
D(2) dopamine receptor (Homo sapiens), sequence (P14416 whole entry, the tested form may be a part): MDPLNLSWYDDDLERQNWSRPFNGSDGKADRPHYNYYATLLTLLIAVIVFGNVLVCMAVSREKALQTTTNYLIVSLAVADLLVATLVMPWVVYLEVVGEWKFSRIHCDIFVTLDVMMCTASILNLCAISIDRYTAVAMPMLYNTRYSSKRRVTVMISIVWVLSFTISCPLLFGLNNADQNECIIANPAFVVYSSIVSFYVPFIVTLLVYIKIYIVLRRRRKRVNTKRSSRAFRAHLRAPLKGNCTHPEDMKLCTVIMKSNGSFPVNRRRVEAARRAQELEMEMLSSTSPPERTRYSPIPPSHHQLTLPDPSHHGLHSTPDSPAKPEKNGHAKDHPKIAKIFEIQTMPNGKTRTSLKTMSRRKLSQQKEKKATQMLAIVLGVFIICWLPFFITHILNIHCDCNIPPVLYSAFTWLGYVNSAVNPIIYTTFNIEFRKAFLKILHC

SMILES	inhibition [1] [%]	inhibition [2] [%]	inhibition [3] [%]	inhibition [4] [%]	inhibition [5] [%]	inhibition [6] [%]	inhibition [7] [%]	inhibition [8] [%]	inhibition [9] [%]	inhibition [10] [%]	Activity [11] [%]	inhibition [12] [%]	inhibition [13] [%]	Kd [14] [nM]	inhibition [15] [%]	inhibition [16] [%]	inhibition [17] [%]	inhibition [18] [%]	inhibition [19] [%]	inhibition [20] [%]	further results
CC(C)n1nc(-c2cnc(N)c(OC(F)(F)F)c2)cc1[C@H]1[C@@H]2CN(C3COC3)C[C@@H]21	1.3	8.6	28.6	-1.8	30.1	2.4	2.8	16.2	1.5	44.3	> 50	2.5	4.4	460	10.9	-2.5	12.3	0.6	30.4	1.2	inhibition [21]: 14.2%; inhibition [22]: 15.6%; inhibition [23]: 1.7%; inhibition [24]: 22.1%; Activity [25]: > 50%; inhibition [26]: 10.1%; inhibition [27]: 19.6%; inhibition [28]: 14.4%
Nc1ncc(-c2cc([C@H]3[C@@H]4CN(C5COC5)C[C@@H]43)n(CC3CC3)n2)cc1C(F)(F)F	0.3	4.2	15.7	-9.3	29.1	0.6	2	27.2	8.7	38.8	> 50	1.4	-5.1	120	14.9	2.1	0.9	-7.9	12.6	6.3	inhibition [21]: 11.2%; inhibition [22]: 17.9%; inhibition [23]: -3.9%; inhibition [24]: 21.4%; Activity [25]: > 50%; inhibition [26]: 5.9%; inhibition [27]: 11.7%; inhibition [28]: 7.4%

From ChEMBL document CHEMBL4118097, “Selective Inhibitors of Dual Leucine Zipper Kinase (DLK, MAP3K12) with Activity in a Model of Alzheimer's Disease” (J Med Chem, 2017)
